From ChEMBL document CHEMBL3763114, “Syntheses and biological evaluation of 1,2,3-triazole and 1,3,4-oxadiazole derivatives of imatinib” (Bioorg Med Chem Lett, 2016)

Assays:
K562 [1] = assay: Antiproliferative activity against human K562 cells assessed as inhibition of cell survival after 72 hrs by MTT assay; assay type: functional, cell-based; settings: K562, 72 h
How it was run: (§1)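 Each of the three leukemia lines (K562, HL60, KG1a) was incubated with the compounds for 72 h. The survival rate was then read by MTT viability assay, with imatinib run as the positive control. Inhibitory activity is reported as IC50 in μM.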

[2] = Antiproliferative activity against human HL60 cells assessed as inhibition of cell survival after 72 hrs by MTT assay; assay type: functional, cell-based; settings: HL-60, 72 h; how it was run: as §1
[3] = Antiproliferative activity against human KG1a cells assessed as inhibition of cell survival after 72 hrs by MTT assay; assay type: functional, cell-based; settings: KG-1a; how it was run: as §1
[4] = Cytotoxicity against human 293T cells assessed as growth inhibition; assay type: cell-based, HEK-293T
K562 [5] = assay: Antiproliferative activity against human K562 cells assessed as reduction in cell viability after 72 hrs by resazurin assay; assay type: functional, cell-based; settings: K562, 72 h
[6] = Potency index, ratio of imatinib IC50 to compound IC50 for antiproliferative activity against human KG1a cells; assay type: functional

Compound	IC50 (K562 [1]) [µM]	IC50 [2] [µM]	IC50 [3] [µM]	CC50 [4] [µM]	IC50 (K562 [5]) [µM]	Ratio IC50 [6]
CCN(CC)c1ccc(-n2cc(-c3ccc(C)c(Nc4nccc(-c5cccnc5)n4)c3)nn2)cc1	> 30	13.6	2.93			
Cc1ccc(-c2cn(-c3cc(C(F)(F)F)ccc3N3CCOCC3)nn2)cc1Nc1nccc(-c2cccnc2)n1	9.99	17.5	2.43			
Cc1ccc(-c2cn(-c3ccc(N4CCOCC4)cc3)nn2)cc1Nc1nccc(-c2cccnc2)n1	23.4	> 30	5.28			
COc1ccc(-c2cn(-c3ccc(C)c(Nc4nccc(-c5cccnc5)n4)c3)nn2)cc1C(F)(F)F	11.2	21.2	30			
Cc1ccc(-c2cn(-c3ccc(CN4CCOCC4)cc3)nn2)cc1Nc1nccc(-c2cccnc2)n1	22.6	6.96	1.32			
Cc1ccc(-c2nnc(-c3ccc(CN4CCN(C)CC4)cc3)o2)cc1Nc1nccc(-c2cccnc2)n1	4.9	0.57	1.78	7.63		
Cc1nnc(-c2ccc(C)c(Nc3nccc(-c4cccnc4)n3)c2)o1	> 30	> 30	18			
Cc1ccc(-n2cc(CCCCO)nn2)cc1Nc1nccc(-c2cccnc2)n1	11.2					
Cc1ccc(-c2nnc(-c3ccc(C)c(C(F)(F)F)c3)o2)cc1Nc1nccc(-c2cccnc2)n1	> 30	> 30	> 30			
Cc1ccc(-n2cc(-c3ccc(CN4CCN(C)CC4)cc3)nn2)cc1Nc1nccc(-c2cccnc2)n1	0.79			14.9	0.89	
Cc1ccc(-n2cc(-c3ccc(CN4CCN(C)CC4)c(C(F)(F)F)c3)nn2)cc1Nc1nccc(-c2cccnc2)n1	0.04	0.02	1.27	8.18		
Cc1ccc(-c2nnc(-c3cccnc3)o2)cc1Nc1nccc(-c2cccnc2)n1	> 30	> 30	> 30			
Cc1ccc(-c2cn(-c3ccc(CN4CCCC4)cc3)nn2)cc1Nc1nccc(-c2cccnc2)n1	3.89	1.57	5.42			
Cc1ccc(-n2cc(-c3ccc(C)c(C(F)(F)F)c3)nn2)cc1Nc1nccc(-c2cccnc2)n1	> 30	> 30	> 30			
Cc1ccc(-c2nnc(-c3ccc(CN4CCN(C)CC4)c(C(F)(F)F)c3)o2)cc1Nc1nccc(-c2cccnc2)n1	0.51	0.05	0.58	2.17		30
Cc1ccc(-c2cn(-c3ccc(CN4CCN(C)CC4)cc3)nn2)cc1Nc1nccc(-c2cccnc2)n1	4.7	6.74	6.16	4.15		
Cc1ccc(-c2nnc(-c3ccc(CN4CCN(CCN)CC4)c(C(F)(F)F)c3)o2)cc1Nc1nccc(-c2cccnc2)n1	0.3	0.02	0.48			30

Compound	IC50 (K562 [1]) [µM]	IC50 [2] [µM]	IC50 [3] [µM]	CC50 [4] [µM]	IC50 (K562 [5]) [µM]	Ratio IC50 [6]
Cc1ccc(-n2cc(C(C)O)nn2)cc1Nc1nccc(-c2cccnc2)n1 (stereo not drawn)	15.3	25.5	12.7			
C=CC(=O)NCCN1CCN(Cc2ccc(-c3nnc(-c4ccc(C)c(Nc5nccc(-c6cccnc6)n5)c4)o3)cc2C(F)(F)F)CC1	0.6	2.66				
COc1cc(/C=C/C(=O)CC(=O)/C=C/c2ccc(OCCN3CCN(Cc4ccc(-c5nnc(-c6ccc(C)c(Nc7nccc(-c8cccnc8)n7)c6)o5)cc4)CC3)c(OC)c2)ccc1O	> 30	> 30	> 30			
Cc1ccc(-n2cc(-c3cc(C(F)(F)F)cc(C(F)(F)F)c3)nn2)cc1Nc1nccc(-c2cccnc2)n1	2.65	1.6	9.93			
Cc1ccc(-c2nnc(-c3ccc(CN4CCN(CCO)CC4)cc3)o2)cc1Nc1nccc(-c2cccnc2)n1	4.85	0.81	4.53			
Cc1ccc(-c2nnc(-c3ccc(CN4CCN(CCN=C=S)CC4)cc3)o2)cc1Nc1nccc(-c2cccnc2)n1	0.92	0.29	0.37			
Cc1ccc(-c2cn(-c3ccc(CN4CCN(C)CC4)c(C(F)(F)F)c3)nn2)cc1Nc1nccc(-c2cccnc2)n1	0.03	0.02	1.04	2.66		
Cc1ccc(-c2nnc(-c3ccc(CN4CCN(CCO)CC4)c(C(F)(F)F)c3)o2)cc1Nc1nccc(-c2cccnc2)n1	1.81	0.39	0.98			
Cc1ccc(-c2cn(-c3ccc(CN4CCCCC4)cc3)nn2)cc1Nc1nccc(-c2cccnc2)n1	3.29	0.74	1.75			
Cc1ccc(-c2cn(-c3ccccc3N3CCOCC3)nn2)cc1Nc1nccc(-c2cccnc2)n1	5.86	1.49	0.44			30
COc1ccc(-n2cc(-c3ccc(C)c(Nc4nccc(-c5cccnc5)n4)c3)nn2)cc1	> 30	> 30				
Cc1ccc(-c2nnc(-c3ccc(CN4CCN(CCN=C=S)CC4)c(C(F)(F)F)c3)o2)cc1Nc1nccc(-c2cccnc2)n1	0.5	0.07	0.94			
Cc1ccc(-c2nnc(-c3cc(C(F)(F)F)cc(C(F)(F)F)c3)o2)cc1Nc1nccc(-c2cccnc2)n1	> 30	> 30	> 30			
Cc1ccc(-c2nnc(-c3ccc(F)c(C(F)(F)F)c3)o2)cc1Nc1nccc(-c2cccnc2)n1	29.7	> 30	> 30			
Cc1ccc(-n2cc(CCO)nn2)cc1Nc1nccc(-c2cccnc2)n1	10.7	9.1	6.54			
Cc1ccc(NC(=O)c2ccc(CN3CCN(C)CC3)cc2)cc1Nc1nccc(-c2cccnc2)n1 [IMATINIB]		0.03	16.7	20.5		
